For orientation: Ki means a dissociation constant, usually derived from enzyme kinetics or from competition with a known ligand. Lower therefore signals a stronger hold on the target.

Data on 15 compounds can be found in ChEMBL document CHEMBL1124099, “[1,2,4]Triazolo[4,3-a]quinoxalin-4-amines: a new class of A1 receptor selective adenosine antagonists” (J Med Chem, 1988).

One assay concerns the target T1, Adenosine receptor A1 (Rattus norvegicus, UniProt P25099).
T1 sequence (P25099 whole entry): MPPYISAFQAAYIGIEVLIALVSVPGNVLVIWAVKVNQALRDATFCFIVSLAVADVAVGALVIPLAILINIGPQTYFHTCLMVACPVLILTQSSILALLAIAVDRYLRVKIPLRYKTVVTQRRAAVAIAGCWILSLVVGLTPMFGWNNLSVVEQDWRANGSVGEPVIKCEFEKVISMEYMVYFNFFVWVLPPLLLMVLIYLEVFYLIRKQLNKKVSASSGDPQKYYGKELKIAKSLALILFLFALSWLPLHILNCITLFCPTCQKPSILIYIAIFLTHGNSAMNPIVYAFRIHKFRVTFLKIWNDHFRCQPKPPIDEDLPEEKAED
Description: Binding affinity towards adenosine A1 receptor using [3H]N-cyclohexyladenosine in rat whole brain membranes. Type of assay: cell membranes. The method in brief:
(§1)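 Radioligand displacement on rat membranes: A1 used [3H]N6-cyclohexyladenosine ([3H]CHA) with whole-brain membranes, and A2 used [3H]NECA with striatal membranes. The procedure follows an earlier report. Each value is the mean of three or more independent experiments.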

For a further assay, the target named is Adenosine A2 receptor (Rattus norvegicus, UniProt P29276+P30543). Description: Binding affinity against Adenosine-2 receptor with [3H]-NECA in rat striatal membranes. Type of assay: cell membranes. In a few lines:
as §1

Assay [1] has as its target Adenosine receptors; A1 & A2 (Rattus norvegicus) (UniProt P29276+P25099+P30543). Briefly: Ratio of Ki at A2 and A1 receptors. Type of assay: protein assay.

In the case of `CCCc1nnc2c(NC3CCCC3)nc3ccccc3n12`, the Ki at Adenosine receptor A1 stood at 39 nM; on Adenosine A2 receptor, 1830 nM. In addition, in assay [1], the Ratio is 47.

`CCc1nnc2c(NCC(C)O)nc3ccccc3n12` (stereo not given): the figures for the Ki at Adenosine receptor A1 and at Adenosine A2 receptor were 330 nM and 22000 nM, respectively. For the same compound, the Ratio in assay [1] is 67.

`CCc1nnc2c(NC3CC4CCC3C4)nc3ccccc3n12` (stereo not given): the figures for the Ki at Adenosine receptor A1 and at Adenosine A2 receptor were 44 nM and 6100 nM, respectively. For the same compound, in assay [1], the Ratio was 139.

With `CCc1nnc2c(Nc3ccccc3)nc3ccccc3n12`, the results for the Ki at Adenosine receptor A1 and on Adenosine A2 receptor were 630 nM and 11800 nM, respectively. For the same compound, the Ratio in assay [1] is 18.7.

With `c1ccc2c(c1)nc(NC1CCCC1)c1nncn12`, the Ki came to 181 nM at Adenosine receptor A1 and 6700 nM at Adenosine A2 receptor. Further, the Ratio in assay [1] worked out at 37.

As for `Cc1nnc2c(NC3CCCC3)nc3ccccc3n12`, the Ki at Adenosine receptor A1 was 34 nM; on Adenosine A2 receptor, 2700 nM. Also, the Ratio in assay [1] turned out to be 79.

As for `CCN(CC)c1nc2ccccc2n2cnnc12`, the Ki at Adenosine receptor A1 came to 8900 nM; on Adenosine A2 receptor it was 18800 nM. Also, the Ratio in assay [1] worked out at 2.1.

Take `CCc1nnc2c(NC3CCCC3)nc3ccccc3n12`: the values for the Ki at Adenosine receptor A1 and at Adenosine A2 receptor were 28 nM and 3000 nM, respectively. The Ratio in assay [1] was found to be 107.

Take `CCc1nnc2c(NC(C)C)nc3ccccc3n12`: the Ki at Adenosine receptor A1 is 240 nM; at Adenosine A2 receptor, 4200 nM. Further, in assay [1], the Ratio is 17.5.

As to `CCc1nnc2c(NC3CCCCC3)nc3ccccc3n12`, the Ki worked out at 80 nM at Adenosine receptor A1 and 4000 nM on Adenosine A2 receptor. In assay [1], the Ratio came out at 50.

As to `CC(C)Nc1nc2ccccc2n2cnnc12`, the Ki at Adenosine receptor A1 is 2300 nM; at Adenosine A2 receptor, 7000 nM. The Ratio in assay [1] came out at 3.

Consider `CCc1nnc2c(NC3CC3)nc3ccccc3n12`, for which the Ki on Adenosine receptor A1 was determined as 260 nM; on Adenosine A2 receptor it was 4500 nM. In addition, in assay [1], the Ratio turned out to be 17.3.

For `CCc1nnc2c(NC3CCC3)nc3ccccc3n12`, the Ki at Adenosine receptor A1 stood at 58 nM; on Adenosine A2 receptor it was 1710 nM. Moreover, the Ratio in assay [1] came out at 29.

For the compound `FC(F)(F)c1nnc2c(NC3CCCC3)nc3ccccc3n12`, the Ki was found to be 7.3 nM at Adenosine receptor A1 and 1010 nM at Adenosine A2 receptor. In addition, in assay [1], the Ratio was 138.

Regarding `CCCCc1nnc2c(NC3CCCC3)nc3ccccc3n12`, the Ki was 55 nM on Adenosine receptor A1 and over 10000 nM on Adenosine A2 receptor. In assay [1], the Ratio was over 182.
